Data taken from ChEMBL document CHEMBL5316332 (J Med Chem, 2023).
The source made the active and inactive calls. No cut-off for these calls is given here.

What was measured:
[1] = target: T1, Bone morphogenetic protein receptor type-2 (Homo sapiens) (UniProt Q13873); assay: Inhibition of human BMPR2 at 1 uM by DiscoveRx Kinomescan method
T1 sequence (whole entry): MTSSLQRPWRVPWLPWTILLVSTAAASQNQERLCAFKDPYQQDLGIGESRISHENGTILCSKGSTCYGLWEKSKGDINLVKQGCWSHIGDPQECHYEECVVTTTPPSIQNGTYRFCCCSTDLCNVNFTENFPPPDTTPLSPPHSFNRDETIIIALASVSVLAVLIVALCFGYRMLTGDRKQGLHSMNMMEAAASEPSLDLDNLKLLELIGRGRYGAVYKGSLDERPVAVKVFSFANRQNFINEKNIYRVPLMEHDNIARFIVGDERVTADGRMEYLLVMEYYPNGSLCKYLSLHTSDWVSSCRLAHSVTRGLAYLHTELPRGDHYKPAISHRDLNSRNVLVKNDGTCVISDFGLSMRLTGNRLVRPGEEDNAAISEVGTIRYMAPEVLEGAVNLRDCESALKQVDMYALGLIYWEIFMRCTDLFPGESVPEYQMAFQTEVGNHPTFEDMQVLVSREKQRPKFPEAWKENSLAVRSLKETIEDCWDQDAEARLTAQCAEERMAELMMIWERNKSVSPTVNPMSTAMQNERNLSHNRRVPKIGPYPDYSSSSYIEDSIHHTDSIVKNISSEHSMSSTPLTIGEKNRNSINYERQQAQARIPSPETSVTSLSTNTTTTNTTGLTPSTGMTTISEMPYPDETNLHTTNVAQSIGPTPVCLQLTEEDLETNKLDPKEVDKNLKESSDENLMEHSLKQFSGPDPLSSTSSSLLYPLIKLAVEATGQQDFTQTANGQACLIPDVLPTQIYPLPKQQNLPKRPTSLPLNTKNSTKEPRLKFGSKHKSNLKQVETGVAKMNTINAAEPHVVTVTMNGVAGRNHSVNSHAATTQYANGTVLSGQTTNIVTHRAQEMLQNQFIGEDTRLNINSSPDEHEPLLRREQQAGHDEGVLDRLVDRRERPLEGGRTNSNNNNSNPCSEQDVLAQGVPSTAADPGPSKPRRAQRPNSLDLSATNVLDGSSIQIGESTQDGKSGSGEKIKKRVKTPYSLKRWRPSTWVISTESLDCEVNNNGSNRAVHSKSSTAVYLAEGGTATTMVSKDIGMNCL
Summary of the method: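 Outsourced KINOMEscan panel of 403 kinases, with compound at 1 μM.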

[2] = target: Activin receptor type-1-like (Homo sapiens, UniProt P37023); assay: Inhibition of ACVRL1 (unknown origin) by LanthaScreen TR-FRET assay
Activin receptor type-1-like, sequence (P37023 whole entry): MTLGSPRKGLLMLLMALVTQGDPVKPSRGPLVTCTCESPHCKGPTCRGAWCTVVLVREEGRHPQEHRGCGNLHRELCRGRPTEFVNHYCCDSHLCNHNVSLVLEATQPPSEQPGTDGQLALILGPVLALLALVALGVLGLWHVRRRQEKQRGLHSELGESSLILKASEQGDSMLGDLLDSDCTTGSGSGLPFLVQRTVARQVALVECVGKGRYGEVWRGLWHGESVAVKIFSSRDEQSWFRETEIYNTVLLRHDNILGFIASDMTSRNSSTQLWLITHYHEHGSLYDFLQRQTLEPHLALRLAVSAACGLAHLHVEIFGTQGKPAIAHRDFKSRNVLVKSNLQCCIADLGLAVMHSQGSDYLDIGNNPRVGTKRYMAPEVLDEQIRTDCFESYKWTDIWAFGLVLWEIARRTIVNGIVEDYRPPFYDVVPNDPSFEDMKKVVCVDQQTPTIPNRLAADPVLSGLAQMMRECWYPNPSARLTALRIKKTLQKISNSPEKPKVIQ
Summary of the method: (§1)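 Outsourced SelectScreen profiling using a LanthaScreen TR-FRET binding format, in which a tight-binding tracer is displaced from the kinase.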

HEK293T = assay: Inhibition of BMP signalling pathway in BMP2-stimulated human HEK293T cells assessed as decrease in SMAD5 phosphorylation at 25 uM preincubated for 30 mins followed by BMP2 stimulation and measured after 15 mins by Western blot analysis; format: cell-based; conditions: time 45.0 min
Summary of the method: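 HEK293T cells, 3 × 10^5 per well, starved overnight in DMEM with 2 mM glycine and 2% heat-inactivated FBS. Pretreated 30 min with inhibitor, then 5 ng/mL BMP2 for 15 min. Lysed in M-PER with protease inhibitors. Western blot for pSMAD1/5, SMAD1, SMAD5 and GAPDH, quantified by densitometry.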

HUVEC = assay: Inhibition of BMP signalling pathway in BMP9-stimulated human HUVEC cells assessed as decrease in SMAD1 phosphorylation at 25 uM preincubated for 30 mins followed by BMP2 stimulation and measured after 15 mins by Western blot analysis; format: cell-based; conditions: time 45.0 min
Summary of the method: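 HUVECs, about 3 × 10^5 per well, starved overnight in Kaighn's F-12 with 0.5% FBS and 30 μg/mL endothelial cell growth supplement. Pretreated 30 min with inhibitor, then stimulated with 0.5 ng/mL BMP9. Lysed in M-PER with protease and phosphatase inhibitors. Western blot for pSMAD1/5, SMAD1 and SMAD5, quantified by densitometry.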

[3] = target: T2, Activin receptor type-1 (Homo sapiens) (UniProt Q04771); assay: Inhibition of ACVR1 (unknown origin) by LanthaScreen TR-FRET assay; summary of the method: as §1
T2 sequence (whole entry): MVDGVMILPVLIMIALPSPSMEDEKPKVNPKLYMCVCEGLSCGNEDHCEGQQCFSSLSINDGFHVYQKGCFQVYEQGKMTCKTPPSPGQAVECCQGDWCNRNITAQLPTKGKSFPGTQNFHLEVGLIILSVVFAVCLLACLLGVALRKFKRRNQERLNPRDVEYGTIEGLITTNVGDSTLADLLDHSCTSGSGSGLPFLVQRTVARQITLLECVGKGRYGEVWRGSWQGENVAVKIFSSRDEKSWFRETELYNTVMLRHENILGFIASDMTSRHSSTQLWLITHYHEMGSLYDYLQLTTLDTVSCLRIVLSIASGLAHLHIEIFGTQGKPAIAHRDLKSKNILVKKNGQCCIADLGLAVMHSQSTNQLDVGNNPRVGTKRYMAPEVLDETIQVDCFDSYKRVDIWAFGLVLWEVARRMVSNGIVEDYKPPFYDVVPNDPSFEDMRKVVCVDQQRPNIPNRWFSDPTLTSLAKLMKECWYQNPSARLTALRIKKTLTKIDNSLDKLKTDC

Row | inhibition [1] | IC50 [2] [nM] | inhibition [3] | Compound | inhibition (HEK293T) | inhibition (HUVEC)
1 | Active | 267 |  | CNC(=O)[C@@H]1CC[C@@H](n2c(-c3ccc4cnccc4c3)nc3ccc(C(=O)NCc4cccc(C(N)=O)c4)cc32)C1 |  | 
2 |  | 131 |  | NC(=O)c1cccc(CNC(=O)c2ccc3nc(-c4ccc5cnccc5c4)n(C4CCCC4)c3c2)c1 | Active | Active
3 |  |  | inactive | COc1cnc(Nc2cccc(S(N)(=O)=O)c2)nc1N1CCN(c2ccccc2)C(=O)C1 | Active | Active
